For 97 compounds, cytotoxicity results are on record in ChEMBL document CHEMBL4513216, “Probing the Open Global Health Chemical Diversity Library for Multistage-Active Starting Points for Next-Generation Antimalarials” (ACS Infect Dis, 2020).

The nature of the data set: Toxicity liver stage against HepG2, at 10uM. As to conditions: human, HepG2-A16-CD81EGFP cells; read-out: INHIBITION
Details: test concentration 10 uM, cell line HepG2-A16-CD81EGFP. It counts as cell-based. In a few lines: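 Uninfected HepG2-A16-CD81EGFP cells, 3 × 10^3 per well, 1536-well, plated on prespotted compound at 10 μM final, parasite-free screening media added to match infected plates; puromycin 10 μM positive, DMSO 0.5% negative; run in parallel with 48 h PbLuc assay at 37 °C, 5% CO2; viability by CellTiter-Glo luminescence, normalized to controls.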
`Cc1n[nH]c2c1C(c1ccc(Cl)cc1)SCC(=O)N2` (configuration not stated): the cytotoxicity at 10 µM turned out to be 19.2%.
As for `CCOc1nc2cnccc2n(CC(=O)NCc2ccco2)c1=O`, the cytotoxicity at 10 µM was -8.84%.
The same measure for `CCCC(O)CN1CC(C)(C)CN(C(=O)c2ccc(Cl)cc2)CC1=O` (configuration not stated): 2.78%.
For the compound `CCOC(=O)[C@@H]1CN2CCNC[C@@H]2[C@H]1c1ccccc1`, the cytotoxicity at 10 µM is 3.88%.
As for `CCCn1[nH]c(CNc2cccc(Cl)c2)nc1=O`, the figure is 0.566%.
The same measure for `O=C(NCC(Cc1cccc(F)c1)N1CCCC1=O)c1ccc(=O)[nH]n1` (configuration not stated): -0.634%; for `O=C(Cn1cccn1)N1CCC(Oc2cnccn2)CC1`: 7.11%.
As for `COc1cc(C(=O)NCCc2ccccc2OC)on1`, the figure is 0.409%; as for `NC(=O)N1CC[C@H](O)[C@@H]1Cc1ccccc1`, 3.32%.
`Cc1nc(CN2CCc3nc(NC(C)C)nc(C)c3C2)cs1`: the cytotoxicity at 10 µM amounted to 2.53%.
As for `CS(=O)(=O)NC[C@]12COC[C@H]1CN(C(=O)CCc1ccccc1)C2`, the figure is -1.23%; as for `Cc1ccccc1CS(=O)(=O)c1nnc(C(C)NC(=O)OC(C)(C)C)o1` (configuration not stated), -1%.
The same measure for `Cc1c(S(=O)(=O)NCC(C)C)cnn1C`: 4.54%; for `Cc1ccc(CNc2n[nH]c(C)n2)cc1`: -2.25%; for `CCc1cc(=O)n(CC(=O)N2CCCC2)c(-c2cccc(F)c2)n1`: 6.75%.
Regarding `CN1CCCC(c2nnc3n2CCN(S(=O)(=O)c2ccccc2Cl)C3)C1` (configuration not stated), the cytotoxicity at 10 µM was -2.92%.
For the compound `Cc1cc(N(C)C)cc(C2CCN(S(=O)(=O)c3cccs3)C2)n1` (configuration not stated), the cytotoxicity at 10 µM is 7.17%.
The same measure for `O=c1c(CN2CC3CCCN3C[C@@H]2CCO)coc2ccc(Cl)cc12` (some centres not stated): 3.19%; for `CC(C(=O)NCc1cccs1)N1CCN(Cc2nccn2C)CC1` (configuration not stated): -14.5%; for `CN(Cc1cnn(C)c1)CC(O)c1ccc2c(c1)OCO2` (configuration not stated): -9.98%.
As to `CC(C(=O)NC1CC1)S(=O)(=O)Cc1noc(C(C)(C)C)n1` (configuration not stated), the cytotoxicity at 10 µM was found to be 9.42%.
For the compound `NC(=O)CCCNC(=O)Cc1csc(Cc2ccccn2)n1`, the cytotoxicity at 10 µM was -4.56%.
`COc1cc2c(cc1CNC(=O)Cc1cc(C)[nH]n1)OC(C)C2` (configuration not stated): the cytotoxicity at 10 µM is -13.8%.
On to `NS(=O)(=O)CCNC(=O)c1cc(Br)c2c(c1)OCCO2`, for which the cytotoxicity at 10 µM was determined as 1.06%.
As for `COc1cc(C)ccc1OCC(=O)NS(=O)(=O)c1cc(F)ccc1F`, the figure is 2.15%.
The same measure for `CCc1cccc(NS(=O)(=O)c2cc(C)c(C(=O)O)s2)c1`: -1.23%; for `N#Cc1cccnc1NCCNC(=O)N1CCN2CCCCC2C1` (configuration not stated): 0.242%.
The same measure for `CC(CNS(=O)(=O)c1cccc(Cl)c1)N1CCN(C)CC1` (configuration not stated): 9.26%.
`COC(=O)CCN1CCC(C(=O)c2cc(F)ccc2F)CC1`: the cytotoxicity at 10 µM was -11.1%.
Consider `CCn1cnnc1C1CCN(C(=O)c2c(C)oc(C)c2C)CC1`, for which the cytotoxicity at 10 µM worked out at 5.89%.
As for `CCN(CC(=O)NC(C)C)C(=O)c1ccc(-c2ccsc2)nc1C`, the figure is -0.908%; as for `CC(CNC(=O)Nc1ccc(F)cc1Br)N1CCOCC1` (configuration not stated), 9.21%; as for `CCOC(C)c1noc(CN2CCCN(c3ccccn3)CC2)n1` (configuration not stated), -4.05%.
On to `O=C(NS(=O)(=O)c1ccc(C2CCCCC2)cc1)C1COCCO1` (configuration not stated), for which the cytotoxicity at 10 µM stood at 7.02%.
The same measure for `CCN(CC(=O)N(C)C)C(=O)C(C)(C)c1ccc2c(c1)OCCO2`: 1.22%; for `Cc1cccc(CCNC(=O)CCS(=O)(=O)C2CCCC2)c1`: 9.27%; for `Cc1cccc(C2CCCN2C(=O)CN(C)S(C)(=O)=O)c1C` (configuration not stated): 12.3%.
As for `CCOCC(=O)NC(C#N)c1cnn(-c2ccccc2)c1` (configuration not stated), the figure is -4.39%; as for `CCOCC(=O)Nc1cccnc1-n1ccnc1C`, 3.62%; as for `CC(C)CCN1CCN(C(=O)c2ccc(=O)[nH]n2)CC1`, -6.96%.
As to `Cc1nc(NC(=O)OC(C)(C)C)sc1C(=O)O`, the cytotoxicity at 10 µM stood at 7.89%.
`c1ccc2nc(NCC3(N4CCOCC4)CCSC3)cnc2c1` (configuration not stated): the cytotoxicity at 10 µM was 12.7%.
The same measure for `CC(CCc1ccccc1)N1CCC(C(=O)NCc2ccccc2)CC1` (configuration not stated): 11%; for `CCn1ncc(C(=O)NCc2ccc(C)c(OC)c2)c1C(F)(F)F`: 10.2%; for `O=C1CCC(C(=O)Nc2cnn(-c3ccccc3Br)c2)N1` (configuration not stated): 3.56%.
The same measure for `CC(C)c1noc(CCCC(=O)NCCOc2ccccc2)n1`: 1.03%.
As for `CCc1nc(C2CCCN2Cc2nc(CCOC)no2)no1` (configuration not stated), the figure is -10.8%; as for `CCOc1cccc(C(=O)NCCC(=O)Nc2ccncc2)c1`, 2.37%; as for `Cn1c2c(c(=O)n1C)CN(C(=O)c1cccc(F)c1)CCC2`, -101%.
`Cc1nc2c(c(NC(C)C)n1)CCN(C(=O)CCO)CC2`: the cytotoxicity at 10 µM is -109%.
As for `CN(C)C(=O)CO[C@H]1CO[C@@]2(CCN(S(C)(=O)=O)C2)C1`, the figure is -106%; as for `O=C(c1ncccn1)N1C[C@@H]2COC[C@]2(COc2cccnc2)C1`, -91.5%; as for `O=S(=O)(NCc1cc2n(n1)CCNC2)c1ccc(OC(F)(F)F)cc1`, 11.5%.
As for `OC1(CN2CCCCC2)CCN(c2cccc(C(F)(F)F)n2)C1` (configuration not stated), the figure is -10.4%.
As for `CCCOCC(=O)N1CCCC(c2nnc(CN3CCCCC3)n2C)C1` (configuration not stated), the figure is -2.34%; as for `Cc1ncsc1CN(Cc1ccccc1)Cc1ncc[nH]1`, -3.22%.
Take `CCN(Cc1ccccc1)C(=O)CCN1CC(O)C1`: the cytotoxicity at 10 µM was determined as 7.48%.
As for `Cc1ccc(CN(CCN(C)C)C(=O)Nc2cnn(C)c2)s1`, the figure is 4.16%; as for `CC(C)=CCC1(C(=O)O)CCCN(c2cc(N)ncn2)C1` (configuration not stated), 10.1%.
As for `CO[C@@]1(C)C[C@@H](O)C12CCN(C(=O)CCn1c(C)cccc1=O)CC2`, the figure is 3.43%; as for `O=C(Cn1cccc1)NCC1CCN(Cc2cc3ccccc3[nH]2)C1` (configuration not stated), 12.6%.
`CC(=O)NC1CCN(c2nc(N(C)C)nc3c2CCCC3)CC1`: the cytotoxicity at 10 µM was -10.7%.
Turning to `Cc1cc(NCC2CCS(=O)(=O)C2)n2nc(C)cc2n1` (configuration not stated), the cytotoxicity at 10 µM amounted to 1.41%.
As for `Cc1ncc(C)c(N2CCC(CCc3ccccc3)(C(=O)O)CC2)n1`, the figure is 3.49%; as for `Cc1ccsc1CN(C)CCc1scnc1C`, -17.6%.
As for `c1ccc(CCN2CCCC(Cn3ccnc3)C2)cc1` (configuration not stated), the cytotoxicity at 10 µM is 1.43%.
The same measure for `Cc1ccccc1N1CCN(C2CCCN(C(=O)CCC(C)C)C2)CC1` (configuration not stated): -5.95%; for `O=C(c1cnc(O)cn1)N(Cc1ccsc1)CC1CCCO1` (configuration not stated): 3.7%.
For the compound `COc1cccc(C(C(=O)O)N(C)Cc2ccc(C)o2)c1` (configuration not stated), the cytotoxicity at 10 µM is -1.35%.
The same measure for `COc1ccc(CN2CCN(C3CCc4ccccc4C3)CC2)cc1O` (configuration not stated): -6.55%; for `Cc1nn(C)c2nc(NCCCN3CCCC(CO)C3)sc12` (configuration not stated): -14.2%; for `CC(=O)N1CCC(N[C@@H]2CC[C@@H]2NS(=O)(=O)c2cccnc2)CC1`: 2.98%.
As for `CCc1noc(C)c1C(=O)N1C[C@H](NS(C)(=O)=O)[C@@H](C2CC2)C1`, the figure is 1.23%.
Regarding `Cc1ccccc1CSc1nc(N)cc(N2CCOCC(CO)C2)n1` (configuration not stated), the cytotoxicity at 10 µM was -9.23%.
As for `Cc1nc(N)sc1C(=O)N1CCC(C(O)Cc2ccccc2)CC1` (configuration not stated), the figure is 2.29%; as for `O=C(CCc1cc2n(n1)CCCN(C(=O)c1ccccn1)C2)NC1CC1`, -13.7%; as for `Cc1cc(CN2CCCC2c2noc(C(C)C)n2)on1` (configuration not stated), -0.713%.
The same measure for `CN1CCN(C2CCN(CCCOc3ccc(F)cc3)CC2)C1=O`: 0.28%; for `Cc1cc(CN2CCCC2c2c(C)nn(C)c2Cl)on1` (configuration not stated): -4.77%; for `Cc1nc2ccnn2c(C)c1CCC(=O)N1CCN(CCO)CC1`: -6.29%.
The same measure for `CC(C)(CNC(=O)COc1cccc(F)c1)C(N)=O`: -4.89%; for `O=C(CCc1ccc(F)cc1)NS(=O)(=O)c1ccc2c(c1)OCCCO2`: 4.4%.
With `CCc1ncc2c(n1)CN(Cc1nc(-c3ccccn3)no1)CC2`, the cytotoxicity at 10 µM is -20.9%.
For the compound `COc1c(CNC2CCOc3ccccc32)c(C(C)C)nn1C` (configuration not stated), the cytotoxicity at 10 µM was -0.169%.
With `Cc1ncsc1C(=O)N(C)Cc1ccncc1`, the cytotoxicity at 10 µM was -0.524%.
In the case of `CNS(=O)(=O)Cc1ccc(CNC(=O)Nc2cccnc2)cc1`, the cytotoxicity at 10 µM came to 0.684%.
The same measure for `Cc1ccc(S(=O)(=O)Nc2ccc(=O)n(C)c2)cc1`: 1.07%; for `Cc1cnn(CC(C)NCc2csc(-c3cnn(C)c3)n2)c1` (configuration not stated): 5.32%.
The same measure for `CCOc1ncccc1C(=O)N1CCCCC1c1nccs1` (configuration not stated): -8.7%.
For `COCC(=O)N1CCC2(CC1)NC(=O)c1ccccc12`, the cytotoxicity at 10 µM was determined as 3.15%.
As for `COCCN1CCOCC2(CCCN(Cc3cccc(F)c3)C2)C1` (configuration not stated), the figure is 0.346%; as for `CNC(=O)[C@@H]1C[C@H]2CN(Cc3nccs3)C[C@H]2N1C`, 7.73%; as for `O=C1CCC2(CCN(Cc3ccc(F)cc3)CC2)N1Cc1ccccc1`, -1.63%.
The same measure for `Cc1csc([C@H]2C[C@H]3CN(Cc4cc(C)on4)CC[C@@H]3O2)n1`: -98%.
Turning to `Cc1cccc(-c2ccc3nc(C4CCN(CC5CC5)CC4)nn3c2)c1`, the cytotoxicity at 10 µM is -12.2%.
`Cc1c(C2N3CC4(C)CN2CC(C)(C3)C4=O)[nH]c(=O)[nH]c1=O` (configuration not stated): the cytotoxicity at 10 µM worked out at 6.57%.
As for `c1ccc(-c2nnc(CN3C[C@H]4CC[C@@H](C3)N(CC3CCC3)C4)o2)cc1`, the figure is -8.51%.
